Data published in ChEMBL document CHEMBL1136288, “A catch-and-release strategy for the combinatorial synthesis of 4-acylamino-1,3-thiazoles as potential CDK5 inhibitors” (Bioorg Med Chem Lett, 2003).

What was measured:
[1] = target: T1, Cyclin-dependent kinase 5/CDK5 activator 1 (Homo sapiens) (UniProt Q00535+Q15078); test: Inhibition of Cyclin-dependent kinase 5-p35nck5a; format: protein-complex assay; settings: concentration not given here
In short: (§1)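 CDK5/GST-p25 was at 0.5 nM and CDK2/GST-cyclin A at 4 nM. Incubated 30 min at 37 °C, stopped with streptavidin SPA beads/EDTA, and counted. IC50 came from a sigmoidal dose-response fit, averaged when repeated.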

[2] = target: T2, Cyclin-dependent kinase 5/CDK5 activator 1 (Homo sapiens, UniProt Q00535); test: Ability to inhibit Cyclin-dependent kinase 5-p35.; format: protein-complex assay; in short: as §1
T2 sequence (Q00535 whole entry): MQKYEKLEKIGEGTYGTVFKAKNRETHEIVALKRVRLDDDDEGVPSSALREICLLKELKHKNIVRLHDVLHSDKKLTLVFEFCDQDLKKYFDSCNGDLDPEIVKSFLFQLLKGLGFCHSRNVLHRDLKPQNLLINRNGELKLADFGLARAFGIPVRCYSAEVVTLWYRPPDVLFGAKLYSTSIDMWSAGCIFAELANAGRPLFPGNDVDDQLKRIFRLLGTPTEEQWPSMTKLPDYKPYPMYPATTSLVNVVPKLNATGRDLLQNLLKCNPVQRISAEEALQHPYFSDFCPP
T2 sequence (Q15078 whole entry, further chain): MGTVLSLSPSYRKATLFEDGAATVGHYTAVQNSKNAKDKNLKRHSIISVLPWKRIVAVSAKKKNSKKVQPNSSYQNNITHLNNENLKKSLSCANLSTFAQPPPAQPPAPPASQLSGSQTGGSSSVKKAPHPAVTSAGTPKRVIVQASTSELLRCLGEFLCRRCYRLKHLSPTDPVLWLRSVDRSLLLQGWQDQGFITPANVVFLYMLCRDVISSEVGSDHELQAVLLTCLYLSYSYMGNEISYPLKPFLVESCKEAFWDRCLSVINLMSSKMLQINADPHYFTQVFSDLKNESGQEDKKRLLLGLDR

[3] = target: Cyclin-dependent kinase 2/cyclin A (Homo sapiens, UniProt P24941); test: Ability to inhibit cyclin-dependent kinase 2-cyclin A.; format: protein-complex assay; in short: as §1
[4] = target: T1, Cyclin-dependent kinase 5/CDK5 activator 1 (Homo sapiens); test: Inhibition of Cyclin-dependent kinase 5-p35nck5a at 20 uM; format: protein-complex assay
[5] = target: T2, Cyclin-dependent kinase 5/CDK5 activator 1; test: Inhibition of Tau Protein Kinase II (TPK II); format: protein-complex assay; in short: as §1
[6] = Specificity for CDK5 over Cyclin-dependent kinase 2-cyclin A

T1 sequence (Q00535 whole entry): as the sequence (Q00535 whole entry) above
T1 sequence (Q15078 99-307 partner limits assumed): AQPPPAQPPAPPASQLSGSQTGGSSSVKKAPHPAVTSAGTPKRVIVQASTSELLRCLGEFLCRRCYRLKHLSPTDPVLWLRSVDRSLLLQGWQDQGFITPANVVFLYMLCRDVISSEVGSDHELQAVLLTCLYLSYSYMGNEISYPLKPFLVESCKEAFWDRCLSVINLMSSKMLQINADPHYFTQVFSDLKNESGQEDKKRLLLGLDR

Row | Compound | IC50 [2] [µM] | IC50 [3] [µM] | further results
1 | O=C(Nc1csc(Cc2ccccc2Cl)n1)NN1CCOCC1 |  |  | inhibition [1]: 30%
2 | O=C(NNc1ccccc1)Nc1csc(Cc2c(Cl)cccc2Cl)n1 | > 100 |  | 
3 | O=C(NOc1ccccc1)Nc1csc(-c2ccccc2)n1 | 8 | 35 | 
4 | O=C(NOCc1ccccc1)Nc1csc(Cc2c(Cl)cccc2Cl)n1 |  |  | inhibition [4]: 40%
5 | O=C(Nc1csc(CSc2ccccc2)n1)NN1CCOCC1 | 30 | 30 | 
6 | O=C(Nc1csc(-c2ccc(Cl)cc2)n1)NN1CCOCC1 | > 100 |  | 
7 | CONC(=O)Nc1csc(Cc2c(Cl)cccc2Cl)n1 | 9 | > 100 | 
8 | CNNC(=O)Nc1csc(Cc2c(Cl)cccc2Cl)n1 | > 100 |  | 
9 | O=C(Nc1csc(-c2ccccc2Cl)n1)NN1CCOCC1 | 30 | 10 | 
10 | COc1ccc(OCc2nc(NC(=O)NN3CCOCC3)cs2)cc1 | 30 | 20 | 
11 | O=C(Nc1csc(Cc2ccccc2)n1)NN1CCOCC1 | 55 | > 100 | 
12 | O=C(Nc1csc(Cc2c(Cl)cccc2Cl)n1)NN1CCCCCC1 | 10 | 70 | 
13 | O=C(Nc1csc(Cc2ccc(Br)cc2)n1)NN1CCOCC1 |  |  | inhibition [1]: 26%
14 | CCc1nc(NC(=O)NN2CCOCC2)cs1 | > 100 |  | 
15 | O=C(Nc1csc(Cc2c(Cl)cccc2Cl)n1)NN(Cc1ccccc1)Cc1ccccc1 | > 100 |  | 
16 | O=C(NOc1ccccc1)Nc1csc(Cc2ccccc2)n1 | 20 | > 100 | 
17 | C=CCONC(=O)Nc1csc(Cc2c(Cl)cccc2Cl)n1 | 6 | 40 | 
18 | CN(C)NC(=O)Nc1csc(Cc2c(Cl)cccc2Cl)n1 | 4 | 10 | 
19 | CS(=O)(=O)Cc1nc(NC(=O)NN2CCOCC2)cs1 |  |  | inhibition [1]: 35%
20 | O=C(NOc1ccccc1)Nc1csc(Cc2c(Cl)cccc2Cl)n1 | 0.9 | > 100 | 
21 | O=C(Nc1csc(CS(=O)(=O)c2ccccn2)n1)NN1CCOCC1 | 10 | 5 | 
22 | NNC(=O)Nc1csc(Cc2c(Cl)cccc2Cl)n1 | > 100 |  | 
23 | O=C(Nc1csc(Cc2c(Cl)cccc2Cl)n1)NN1CCCCC1 | 6 | 30 | 
24 | CC(C)(C)ONC(=O)Nc1csc(Cc2c(Cl)cccc2Cl)n1 | 1 | 15 | 
25 | Cc1cccc(-c2nc(NC(=O)NN3CCOCC3)cs2)c1 | 30 | 20 | 
26 | CNN(C)C(=O)Nc1csc(Cc2c(Cl)cccc2Cl)n1 | > 100 |  | 

Now from value to compound, other results behind:

Row | IC50 [2] [µM] | IC50 [3] [µM] | Compound | further results
27 | 3 | 20 | O=C(Nc1csc(Cc2c(Cl)cccc2Cl)n1)NN1CCCC1 | 
28 | > 100 |  | COC[C@H]1CCCN1NC(=O)Nc1csc(Cc2c(Cl)cccc2Cl)n1 | 
29 | 30 | 10 | O=C(Nc1csc(-c2cccs2)n1)NN1CCOCC1 | 
30 | 80 | > 100 | O=C(Nc1csc(COc2ccccc2)n1)NN1CCOCC1 | 
31 | > 100 |  | Cc1ccc(-c2nc(NC(=O)NN3CCOCC3)cs2)cc1 | 
32 | 10 | 60 | CN(NC(=O)Nc1csc(Cc2c(Cl)cccc2Cl)n1)c1ccccc1 | 
33 | 5 | 20 | CCONC(=O)Nc1csc(Cc2c(Cl)cccc2Cl)n1 | 
34 | 6 | 90 | CS(=O)(=O)Cc1nc(NC(=O)NOc2ccccc2)cs1 | 
35 | 9 | 6 | O=C(Nc1csc(-c2ccccc2)n1)NN1CCOCC1 | 
36 | > 100 |  | O=C(NOCc1c(F)c(F)c(F)c(F)c1F)Nc1csc(Cc2c(Cl)cccc2Cl)n1 | 
37 | 1 | 10 | O=C(Nc1csc(Cc2c(Cl)cccc2Cl)n1)NN1CCOCC1 | Ki [5]: 0.5 µM; IC50 [6]: 10 µM
38 | 3 | 90 | O=C(NOC1CCCCO1)Nc1csc(Cc2c(Cl)cccc2Cl)n1 (stereo unspecified) | 
39 | 16 | > 100 | Cc1cccc(-c2nc(NC(=O)NOc3ccccc3)cs2)c1 | 
